Hits are enriched below; roughly 2% of the tested compounds scored in any of these assays.
Xi reactivation: activators of inactive X chromosome reactivation, primary screen, imaging, XiGFP fibroblasts, GFP high-content imaging, set 2; hit rate 0.055% among 360,000; XiGFP mouse fibroblasts, % GFP-positive cells imaging, 3 d; cells co-treated with 5-aza-dC sensitizer; scaled so ellipticine positive control = 100%; AID 743238, 2013; activation, % at 7.58 µM;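 active = mean normalized replicate activation at least 10% and every replicate at or above 10%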;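 also: 0% = median of on-plate neutral control wells and 100% = ellipticine 6 µM median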
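System: SV40-immortalized XiGFP fibroblast cells, line 68-5-11 / Incubation: 3-day compound exposure, then 15 min fixation at room temperature / Compound: single concentration per compound, delivered by pin transfer / Buffer or medium: DMEM plus 5-aza-dC sensitizer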
CaV13 FRET inh: Disruptors of the CACNA1D IQ motif to Ca2+-dependent inactivation inhibitor domain association, primary screening, Förster resonance energy transfer in intact living …. inhibition, % at 12.3 µM. HEK cells, CFP/YFP FRET ICDI-IQ, plate reader, 10 min; percent FRET-ratio fall versus neutral wells. AID 743397. hit rate 0.098% among 340,000;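 active = mean replicate inhibition of at least 30% and at least 1% of replicates passing that level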;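 also: 0% = median of the neutral control wells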
FN deposition inh: inhibitors of fibronectin matrix deposition, primary screen, AH1F cells, Alexa488-fibronectin fluorescence, plate reader; hit rate 0.086% among 350,000; AH1F fibroblasts, overnight; inhibition, % at 12.6 µM; AID 743247, 2014;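 active = mean inhibition across replicates of 30% or more, regardless of how many single replicates reach that level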;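 also: positive control wells lacked labelled fibronectin entirely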
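Material: AH1F fibroblasts assembling fluorescent fibronectin matrix; amount: 10000 AH1F cells/well; medium: DMEM, 2% serum; reagent: Alexa488-fibronectin, 24 nM final in well; dosing: single compound dose, delivered by pin transfer; incubation: 1 h adhesion, overnight exposure; detection: fluorescence after three HBSS washes, excitation 485 nm, emission 525 nm; measure: fibronectin deposition inhibition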
Casp6 inh: human caspase-6 inhibitors, primary screen, biochemical, VEID-R110 fluorescence, single point, set 2. purified caspase-6, Z-VEID-R110 cleavage fluorescence. AID 686996, 2013. P55212. hit rate 0.53% among 350,000. inhibition, % at 12.5 µM;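 active = mean inhibition across replicates at least about 35%, with every replicate also reaching that limit, limit read from the data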;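 also: 0% = median of neutral control wells and 100% = no fluorescence left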
Target sequence (P55212 24-179 limits assumed): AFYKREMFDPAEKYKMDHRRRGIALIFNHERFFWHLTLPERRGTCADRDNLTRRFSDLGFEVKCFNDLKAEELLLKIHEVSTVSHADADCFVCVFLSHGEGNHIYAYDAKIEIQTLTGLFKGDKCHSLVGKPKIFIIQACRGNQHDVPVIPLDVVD
Target sequence (P55212 194-293 limits assumed): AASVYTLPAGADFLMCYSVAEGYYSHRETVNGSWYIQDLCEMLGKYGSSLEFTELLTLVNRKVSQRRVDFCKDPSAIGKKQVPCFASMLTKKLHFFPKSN
DENV2 CPE: inhibitors of DENV2 cytopathic effect, primary screen, cell-based, plate reader, single concentration | DENV2-infected cells, cytopathic effect rescue | CPE inhibition, % at 9.99 µM | hit rate 1.7% among 350,000; in the data active = CPE inhibition above about 20%, passing the limit was not always enough; tested in BHK-21 cells;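 also: 0% = median of neutral control wells and 100% = median of positive control wells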
* marks the source's active call; other numbers are inactive results; . = no result shown.

SMILES	Xi reactivation	CaV13 FRET inh	FN deposition inh	Casp6 inh	DENV2 CPE
Cc1ccccc1CN1[C@@H](C)[C@H](c2ccccc2)Oc2cccc(NCC(C)C)c2S1(=O)=O	0	-5	6	63*	-7
CNC[C@H]1Oc2ccc(NC(=O)NC(C)C)cc2C(=O)N(C)C[C@H]1C	0	.	2	.	.
O=C(C1CCCC1)N1C[C@H]2[C@@H](c3ccccc31)[C@@H](CO)N2C(=O)c1cccnc1	0	.	.	-5	1
Cc1noc(C)c1NC(=O)N(C)C[C@H]1Oc2ccc(NS(=O)(=O)c3cn(C)cn3)cc2CC(=O)N([C@H](C)CO)C[C@@H]1C	-1	.	-8	1	48*
CCCc1c(-c2cccc(Cl)c2)ncn1Cc1cccc(-c2ccccc2)c1	0	-6	3	-3	-1
C[C@@H]1CN([C@@H](C)CO)C(=O)c2cc(NC(=O)Nc3ccc(C(F)(F)F)cc3)ccc2O[C@H]1CN(C)S(=O)(=O)c1cccs1	-1	.	-4	.	.
CSc1ccc(Cn2c(C)c(C(=O)NCCC#N)sc2=O)cc1	2	34*	7	7	1
CS(=O)(=O)NCc1ccc(C(=O)NCCOc2ccccc2)cc1	.	-5	.	1	31*
COCC(=O)Nc1ccc2c(c1)C(=O)N(C)C[C@H](OC)[C@H](C)CN(C(=O)CC1CC1)[C@@H](C)CO2	0	.	2	0	18
C[C@@H]1CN([C@@H](C)CO)C(=O)c2cc(NS(=O)(=O)c3ccc(Cl)cc3)ccc2O[C@@H](C)CCCCO[C@H]1CN(C)CC1CC1	0	.	.	0	84*
Cc1cc(NC(=O)COC(=O)Cn2[nH]c(=O)c3ccccc3c2=O)c([N+](=O)[O-])cc1C	0	-7	2	-1	52*
CCCNC(=O)N1[C@@H](C#N)[C@@H](c2ccc(C#Cc3ccc(F)cc3)cc2)[C@@H]1CO	0	.	7	0	-4
COc1ccc(S(=O)(=O)Nc2ccc3c(c2)C(=O)N([C@H](C)CO)C[C@H](C)[C@H](CN(C)Cc2ccncc2)OCCCC[C@H](C)O3)cc1	0	.	.	-5	48*
CN1C(=O)c2cc(NC(=O)C3CCC3)ccc2OC[C@@H]2O[C@@H](CC(=O)NCc3ccccc3F)CC[C@H]21	0	.	-7	0	14
COc1ccccc1CNC(=O)C[C@H]1C[C@@H]2c3cc(NS(C)(=O)=O)ccc3O[C@@H]2[C@H](CO)O1	0	.	-1	-1	-4
C[C@@H]1CN([C@H](C)CO)C(=O)c2cc(NC(=O)NC3CCCCC3)ccc2O[C@@H](C)CCCCO[C@H]1CN(C)C(=O)Nc1ccc2c(c1)OCO2	0	.	.	.	101*
CCS(=O)(=O)N[C@H]1C=C[C@H](CC(=O)NCc2ccc(F)cc2)O[C@H]1CO	0	.	-4	9	8
C[C@@H]1CCCCO[C@@H](CN(C)S(C)(=O)=O)[C@H](C)CN([C@@H](C)CO)C(=O)c2cc(NC(=O)c3ccncc3)ccc2O1	-1	.	.	.	-2
N/C(Cc1cccc2ccccc12)=N\OC(=O)c1ccccc1F	0	.	.	41*	17
Nc1nc(SCC(=O)Nc2ccc([N+](=O)[O-])cc2)[nH]c(=O)c1NC(=O)c1ccc(Br)o1	0	-3	2	0	20*
C[C@@H]1CN([C@@H](C)CO)S(=O)(=O)c2ccc(C3=CCCCC3)cc2O[C@@H]1CN(C)Cc1ccncc1	-1	.	.	0	-4
Cc1ccc(S(=O)(=O)N(C)C[C@@H]2Oc3ccc(NC(=O)C4CC4)cc3CC(=O)N([C@@H](C)CO)C[C@@H]2C)cc1	0	.	.	1	-1
O=c1[nH]c2ccc(F)cc2[nH]c1=O	0	-9	-2	42*	-8
CC[C@]12c3[nH]c4ccccc4c3CCN1C(=O)C(CC(=O)NCCC1=CCCCC1)C[C@@H]2C(=O)N1CCN(C(=O)C2CC2)CC1 (stereo partly drawn)	0	-6	4	0	54*
C[C@@H]1CN([C@@H](C)CO)S(=O)(=O)c2ccc(-c3ccccc3)cc2O[C@@H]1CN(C)Cc1ccccc1	-1	.	-11	.	.
SMILES	Xi reactivation	CaV13 FRET inh	FN deposition inh	Casp6 inh	DENV2 CPE
CC=Cc1ccc2n(c1=O)C[C@H]1[C@H](CO)[C@@H](C(=O)NC3CCCC3)N(CCC)[C@@H]21 (mixture of isomers)	0	.	.	1	-8
Cc1ccccc1S(=O)(=O)N[C@@H]1CC[C@H](CCn2cc(-c3ccccc3)nn2)O[C@@H]1CO	0	.	.	-1	21*
COc1ccc(NC(=O)Nc2ccc3c(c2)C(=O)N([C@H](C)CO)C[C@@H](C)[C@@H](CN(C)C(=O)Cc2ccccc2)OCCCC[C@H](C)O3)cc1	0	.	.	2	-11
Cn1c(=O)oc2cc(S(=O)(=O)N3CCCC(C(=O)NCCN4CCOCC4)C3)ccc21 (stereo not drawn)	0	-5	-15	0	83*
O=C(Nc1ccc(Br)c(C(F)(F)F)c1)c1ccc(C(F)(F)F)cc1	0	-2	40*	0	-14
CNC[C@H]1Oc2ccc(NS(=O)(=O)c3ccc(Cl)cc3)cc2C(=O)N([C@H](C)CO)C[C@H]1C	-1	.	.	1	28*
COc1cc(C(=O)OCC(=O)N2CCCC2=O)cc(OC)c1C	0	-6	-1	37*	7
O=C1N[C@@H](c2ccccc2)COCc2cn(nn2)CC[C@@H]1Cc1ccc(-c2ccccc2)cc1	0	.	-10	.	.
CC(=O)N1N=C(c2ccc(C)o2)CC1c1ccc(Br)cc1 (stereo not drawn)	.	-5	-1	.	.
Cc1nnc(SCC(=O)N(CC(C)C)c2c(N)n(Cc3ccccc3)c(=O)[nH]c2=O)n1N	0	-7	.	1	79*
O=C(/C=C/c1cccc(Cl)c1)c1ccc([N+](=O)[O-])o1	4	-5	59*	4	.
N#C[C@@H]1[C@H](c2ccc(-c3ccc(F)cc3)cc2)[C@H](CO)N1c1nc(-c2ccccc2)cs1	0	.	17	-1	18
CC(=O)Nc1ccc(NC(=O)CSc2ncc(C(=O)Nc3ccc(F)cc3)c(=O)n2C)cc1	0	-6	.	0	30*
